{"source": "ChEMBL document CHEMBL1140002", "about": "“Synthesis and biological evaluation of (R)-N-(diarylmethylthio/sulfinyl)ethyl/propyl-piperidine-3-carboxylic acid hydrochlorides as novel GABA uptake inhibitors” (Bioorg Med Chem Lett, 2007)", "note": "Counter-ions that a name gives are not always drawn."}
{"biological_target": "Sodium- and chloride-dependent GABA transporter 1 (Mus musculus, UniProt P31648)", "assay": "Inhibition of [3H]GABA uptake at mouse GAT1 expressed in D8 cells", "type": "cell-based", "summary_of_the_method": "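D8 cells in RPMI1640 with 10% FBS grown to near confluence (~60,000 cells/well), rinsed with PBS, pre-incubated 10 min at rt in HBSS. Stopped by aspirating HBSS, three rapid cold PBS washes, cells solubilized in 2 N NaOH; uptake quantified by liquid scintillation counting.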", "units": {"IC50": "µM"}}
{"smiles": "Cc1ccc(C(SCCCN2CCC[C@@H](C(=O)O)C2)c2ccc(C)cc2)cc1", "IC50": 15.8}
{"smiles": "COc1ccc(C(SCCCN2CCC[C@@H](C(=O)O)C2)c2ccc(OC)cc2)cc1", "IC50": 120}
{"smiles": "COc1ccc(C(c2ccc(OC)cc2)[S+]([O-])CCN2CCC[C@@H](C(=O)O)C2)cc1", "note": "(stereo partly drawn)", "IC50": 589}
{"smiles": "Cc1ccccc1C(c1cccc(C)c1C)[S+]([O-])CCN1CCC[C@@H](C(=O)O)C1", "note": "(stereo partly drawn)", "IC50": 105}
{"smiles": "O=C(O)[C@@H]1CCCN(CCSC(c2ccccc2)c2ccccc2)C1", "IC50": 1600}
{"smiles": "COc1ccc(C(SCCN2CCC[C@@H](C(=O)O)C2)c2ccc(OC)cc2)cc1", "IC50": 4800}
{"smiles": "Cc1ccccc1C(SCCN1CCC[C@@H](C(=O)O)C1)c1cccc(C)c1C", "note": "(stereo partly drawn)", "IC50": 2130}
{"smiles": "O=C(O)[C@@H]1CCCN(CCCSC(c2ccccc2)c2ccccc2)C1", "IC50": 11.6}
{"smiles": "O=C(O)[C@@H]1CCCN(CC[S+]([O-])C(c2ccccc2)c2ccccc2)C1", "note": "(stereo partly drawn)", "IC50": 0.92}
{"smiles": "Cc1ccc(C(SCCN2CCC[C@@H](C(=O)O)C2)c2ccc(C)cc2)cc1", "IC50": 240}
{"smiles": "Cc1ccccc1C(SCCCN1CCC[C@@H](C(=O)O)C1)c1cccc(C)c1C", "note": "(stereo partly drawn)", "IC50": 16.9}
{"smiles": "Cc1ccc(C(c2ccc(C)cc2)[S+]([O-])CCN2CCC[C@@H](C(=O)O)C2)cc1", "note": "(stereo partly drawn)", "IC50": 1.18}
{"smiles": "Cc1ccsc1C(=CCCN1CCC[C@@H](C(=O)O)C1)c1sccc1C", "note": "[TIAGABINE HYDROCHLORIDE]", "IC50": 0.08}
